Measured values taken from ChEMBL document CHEMBL1165947, “Synthesis and antitumor activity of 2,5-bis(3'-indolyl)-furans and 3,5-bis(3'-indolyl)-isoxazoles, nortopsentin analogues” (Bioorg Med Chem, 2010).
In brackets after ≈: the same amount, converted by molar mass.

How the values were obtained:
[1] = Cytotoxicity against human LXFA 526L cells after 4 days by modified propidium iodide staining-based fluorescence assay; assay type: functional, cell-based; conditions: 96 h
Outline: (§1)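 Cells cultured in RPMI 1640 with 10% fetal calf serum and 0.1 mg/mL gentamicin at 37 °C, 5% CO2. Cells from exponential cultures were trypsinized and plated at 4.000-20.000 cells/well by line. After 24 h recovery, compounds were added at five log-spaced concentrations (highest 100 μg/mL) for 4 days. Proliferation was read as DNA content with aqueous propidium iodide (7 μg/ml), fluorescence ex 530/em 620 nm. Points were run in triplicate.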

MCF7 [2] = assay: Cytotoxicity against human MCF7 cells after 4 days by modified propidium iodide staining-based fluorescence assay; assay type: functional, cell-based; conditions: MCF7, 96 h; outline: as §1
SNB-75 = assay: Growth inhibition of human SNB75 cells; assay type: functional
Outline: (§2)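 Values come from the NCI in vitro disease-oriented human tumor cell screen. GI50 is the concentration giving 50% growth inhibition of tumor cells; pGI50 is its −log molar form.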

CAKI-1 = assay: Growth inhibition of human Caki1 cells; assay type: functional
ACHN = assay: Growth inhibition of human ACHN cells; assay type: functional
NCI/ADR-RES = assay: Growth inhibition of human NCI/ADR-RES cells; assay type: functional; outline: as §2
A549 = assay: Cytotoxicity against human A549 cells after 4 days by modified propidium iodide staining-based fluorescence assay; assay type: functional, cell-based; conditions: A549, 96 h; outline: as §1
KM12 = assay: Growth inhibition of human KM12 cells; assay type: functional
OVCAR-3 [3] = assay: Cytotoxicity against human OVCAR-3 cells after 4 days by modified propidium iodide staining-based fluorescence assay; assay type: functional, cell-based; conditions: OVCAR-3, 96 h; outline: as §1
HL-60(TB) = assay: Growth inhibition of human HL-60(TB) cells; assay type: functional
Outline: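 Values come from the NCI in vitro disease-oriented human tumour cell line screen, not from this lab's propidium iodide assay. GI50 is the concentration giving 50% inhibition of net cell growth, also reported as pGI50, the −log of that molar concentration.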

[4] = Cytotoxicity against human MEXF 462NL cells after 4 days by modified propidium iodide staining-based fluorescence assay; assay type: functional, cell-based; conditions: 96 h; outline: as §1
HCT-15 = assay: Growth inhibition of human HCT15 cells; assay type: functional
SNB-19 = assay: Growth inhibition of human SNB19 cells; assay type: functional; outline: as §2
HCT-116 [5] = assay: Cytotoxicity against human HCT116 cells after 4 days by modified propidium iodide staining-based fluorescence assay; assay type: functional, cell-based; conditions: HCT-116, 96 h; outline: as §1
OVCAR-8 = assay: Growth inhibition of human OVCAR8 cells; assay type: functional; outline: as §2
SF-268 = assay: Cytotoxicity against human SF268 cells after 4 days by modified propidium iodide staining-based fluorescence assay; assay type: functional, cell-based; conditions: SF-268, 96 h; outline: as §1
[6] = Cytotoxicity against human UXF 1138L cells after 4 days by modified propidium iodide staining-based fluorescence assay; assay type: functional, cell-based; conditions: 96 h; outline: as §1
OVCAR-3 [7] = assay: Growth inhibition of human OVCAR-3 cells; assay type: functional; outline: as §2
[8] = Cytotoxicity against human MEXF 276L cells after 4 days by modified propidium iodide staining-based fluorescence assay; assay type: functional, cell-based; conditions: MEXF276L, 96 h; outline: as §1
[9] = Cytotoxicity against human 1781L cells after 4 days by modified propidium iodide staining-based fluorescence assay; assay type: functional, cell-based; conditions: 96 h; outline: as §1
MCF7 [10] = assay: Growth inhibition of human MCF7 cells; assay type: functional; outline: as §2
Malme-3M = assay: Growth inhibition of human MALME-3M cells; assay type: functional; outline: as §2
HT-29 = assay: Cytotoxicity against human HT-29 cells after 4 days by modified propidium iodide staining-based fluorescence assay; assay type: functional, cell-based; conditions: HT-29, 96 h; outline: as §1
EKVX = assay: Growth inhibition of human EKVX cells; assay type: functional
NCI-H460 [11] = assay: Cytotoxicity against human H460 cells after 4 days by modified propidium iodide staining-based fluorescence assay; assay type: functional, cell-based; conditions: NCI-H460, 96 h; outline: as §1
U-251 = assay: Growth inhibition of human U251 cells; assay type: functional; outline: as §2
[12] = Cytotoxicity against human 899L cells after 4 days by modified propidium iodide staining-based fluorescence assay; assay type: functional, cell-based; conditions: 96 h; outline: as §1
[13] = Cytotoxicity against human MEXF 520L cells after 4 days by modified propidium iodide staining-based fluorescence assay; assay type: functional, cell-based; conditions: 96 h; outline: as §1
SN12C = assay: Growth inhibition of human SN12C cells; assay type: functional; outline: as §2
UO-31 = assay: Growth inhibition of human UO31 cells; assay type: functional; outline: as §2
SW-620 = assay: Growth inhibition of human SW620 cells; assay type: functional; outline: as §2
[14] = Cytotoxicity against human RXF 486L cells after 4 days by modified propidium iodide staining-based fluorescence assay; assay type: functional, cell-based; conditions: 96 h; outline: as §1
DU-145 = assay: Cytotoxicity against human DU145 cells after 4 days by modified propidium iodide staining-based fluorescence assay; assay type: functional, cell-based; conditions: DU-145, 96 h; outline: as §1
OVCAR-4 = assay: Growth inhibition of human OVCAR4 cells; assay type: functional; outline: as §2
786-0 = assay: Growth inhibition of human 786-0 cells; assay type: functional
[15] = Cytotoxicity against human MAXF 401NL cells after 4 days by modified propidium iodide staining-based fluorescence assay; assay type: functional, cell-based; conditions: 96 h; outline: as §1
SF-295 = assay: Growth inhibition of human SF295 cells; assay type: functional; outline: as §2
HCT-116 [16] = assay: Growth inhibition of human HCT116 cells; assay type: functional
MOLT-4 = assay: Growth inhibition of human MOLT4 cells; assay type: functional; outline: as §2
SF-539 = assay: Growth inhibition of human SF539 cells; assay type: functional; outline: as §2
NCI-H522 = assay: Growth inhibition of human NCI-H522 cells; assay type: functional; outline: as §2
NCI-H460 [17] = assay: Growth inhibition of human NCI-H460 cells; assay type: functional; outline: as §2

COc1ccc2c(c1)c(-c1ccc(-c3cn(C)c4ccc(OC)cc34)o1)cn2C
IC50 [1]: 5.8 mg/L (≈ 15 µM) | IC50 (MCF7 [2]): 6.2 mg/L (≈ 16 µM) | GI50 (SNB-75): 13.6 µM | GI50 (CAKI-1): 17.1 µM | GI50 (ACHN): 3.74 µM | GI50 (NCI/ADR-RES): 2.37 µM | IC50 (A549): 9.6 mg/L (≈ 24.8 µM) | GI50 (KM12): 2.73 µM | IC50 (OVCAR-3 [3]): 4.2 mg/L (≈ 10.9 µM) | GI50 (HL-60(TB)): 1.98 µM | IC50 [4]: 12.5 mg/L (≈ 32.3 µM) | GI50 (HCT-15): 4.22 µM | GI50 (SNB-19): 29.8 µM | IC50 (HCT-116 [5]): 50.4 mg/L (≈ 130 µM) | GI50 (OVCAR-8): 8.02 µM | IC50 (SF-268): 35.1 mg/L (≈ 90.8 µM) | IC50 [6]: 13.7 mg/L (≈ 35.5 µM) | GI50 (OVCAR-3 [7]): 8.51 µM | IC50 [8]: 3.8 mg/L (≈ 9.83 µM) | IC50 [9]: 22 mg/L (≈ 56.9 µM) | GI50 (MCF7 [10]): 17.3 µM | GI50 (Malme-3M): 52.8 µM | IC50 (HT-29): > 100 mg/L | GI50 (EKVX): 5.48 µM | IC50 (NCI-H460 [11]): 22.2 mg/L (≈ 57.4 µM) | GI50 (U-251): 3.66 µM | IC50 [12]: > 100 mg/L | IC50 [13]: 6.4 mg/L (≈ 16.6 µM) | GI50 (SN12C): 21.6 µM | GI50 (UO-31): 3.6 µM | GI50 (SW-620): 4.55 µM | IC50 [14]: > 100 mg/L | IC50 (DU-145): > 100 mg/L | GI50 (OVCAR-4): 2.06 µM | GI50 (786-0): > 100 µM | IC50 [15]: 8.1 mg/L (≈ 21 µM) | GI50 (SF-295): 13.4 µM | GI50 (HCT-116 [16]): 8.8 µM | GI50 (MOLT-4): > 100 µM | GI50 (SF-539): 2.47 µM | GI50 (NCI-H522): 3.42 µM | GI50 (NCI-H460 [17]): 9.89 µM
